Experimental data taken from ChEMBL document CHEMBL2375315, “Alkaloids from the deep-sea-derived fungus Aspergillus westerdijkiae DFFSCS013” (J Nat Prod, 2013).

Key:
Format in all cases: functional, cell-based
A549 = assay: Cytotoxicity against human A549 cells by MTT assay
Method in brief: (§1)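 Human tumour lines (erythroid leukemic K562, promyelocytic leukemia HL-60, breast adenocarcinoma MCF-7, lung carcinoma A549) exposed to compounds; viability read by MTT method, following a previously published protocol; IC50 values derived.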

K562 = assay: Cytotoxicity against human K562 cells by MTT assay; method in brief: as §1
HL-60 = assay: Cytotoxicity against human HL60 cells by MTT assay; method in brief: as §1
MCF7 = assay: Cytotoxicity against human MCF7 cells by MTT assay; method in brief: as §1

| Compound | IC50 (A549) [µM] | IC50 (K562) [µM] | IC50 (HL-60) [µM] | IC50 (MCF7) [µM] |
| --- | --- | --- | --- | --- |
| CC1(C)C=Cc2c(ccc3c2NC(=O)[C@@]32[C@@H](O)[C@@]34NC(=O)[C@]5(CCCN5C3=O)C[C@H]4C2(C)C)O1 | > 10 | 53 | > 10 | > 10 |
| CC(C)CC(=O)OC(/C(=N/O)C(N)=O)C(C)C (configuration not stated) | > 10 | > 10 | > 10 | > 10 |
| C[C@H]1NC(=O)c2ccccc2-n2c1nc1ccccc1c2=O | > 10 | > 10 | > 10 | > 10 |
| C[C@@H]1NC(=O)c2ccccc2-n2c1nc1c(O)cccc1c2=O | > 10 | > 10 | > 10 | > 10 |
| O=C1NCc2nc3c(O)cccc3c(=O)n2-c2ccccc21 | > 10 | > 10 | > 10 | > 10 |
| C[C@@H]1NC(=O)c2ccccc2-n2c1nc1c(c2=O)C=CC=CO1 | > 10 | > 10 | > 10 | > 10 |
| CC1(C)C=Cc2c3c(cc(Cl)c2O1)[C@@]1(C(=O)N3)[C@H](O)[C@@]23NC(=O)[C@]4(CCCN4C2=O)C[C@H]3C1(C)C | > 10 | 44 | > 10 | > 10 |
| CC1(C)C=Cc2c(ccc3c2NC(=O)[C@@]32[C@H](O)[C@@]34NC(=O)[C@]5(CCCN5C3=O)C[C@H]4C2(C)C)O1 [SCLEROTIAMIDE] | > 10 | 26 | 45 | > 10 |
